Among the data in ChEMBL document CHEMBL1123214, “(o- and p-Nitrobenzyloxycarbonyl)-5-fluorouracil derivatives as potential conjugated bioreductive alkylating agents” (1986) are T/C and Change in weight values, retold here.

The structures appear in SMILES notation.

Holding throughout (format): functional
For test [1], the system named is Mus musculus. In words: Compound was tested for the effect on the survival time of the mice bearing P388 leukemia at dose 40 mg/kg; ratio of survival time of treated and control. The gist of the method:
(§1)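 Ascites cells were taken from donor CDF₁ mice with 7-day growths, spun, diluted 10-fold in isotonic saline and set to 10⁷ cells/mL. About 10⁶ cells were given ip per mouse. Drug was homogenized in 20% aqueous Tween 80, made up in saline, and given ip once daily for 6 days from 24 h after implant. Vehicle controls were included. Read-out was survival time, as T/C × 100, with % weight change as toxicity.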

The subject of test [2] is Mus musculus. In words: Compound was tested for the effect on the survival time of the mice bearing P388 leukemia at dose 40 mg/kg. The gist of the method: as §1
The subject of test [3] is Mus musculus. Description: Compound was tested for the effect on the survival time of the mice bearing P388 leukemia at dose 80 mg/kg. The gist of the method: as §1
For test [4], the system named is Mus musculus. In words: Compound was tested for the effect on the survival time of the mice bearing P388 leukemia at dose 60 mg/kg; ratio of survival time of treated and control. Summed up:
as §1

Test [5] concerns Mus musculus. Description: Compound was tested for the effect on the survival time of the mice bearing P388 leukemia at dose 60 mg/kg. Summed up:
as §1

The subject of test [6] is Mus musculus. Description: Compound was tested for the effect on the survival time of the mice bearing P388 leukemia at dose 80 mg/kg; ratio of survival time of treated and control. The gist of the method: as §1
Test [7] deals with Mus musculus. In words: Compound was tested for the effect on the survival time of the mice bearing P388 leukemia at dose 20 mg/kg. Summed up:
as §1

Test [8] concerns Mus musculus. Description: Compound was tested for the effect on the survival time of the mice bearing P388 leukemia at dose 100 mg/kg; ratio of survival time of treated and control. The gist of the method:
as §1

Test [9] deals with Mus musculus. In words: Compound was tested for the effect on the survival time of the mice bearing Sarcoma 180 ascites at dose of 20 mg/kg; ratio of survival time of treated and control. The gist of the method:
as §1

Test [10] relates to Mus musculus. In words: Compound was tested for the effect on the survival time of the mice bearing P388 leukemia at dose 200 mg/kg; ratio of survival time of treated and control. Summed up: as §1
In test [11] the test system is Mus musculus. In words: Compound was tested for the effect on the survival time of the mice bearing P388 leukemia at dose 200 mg/kg. The gist of the method:
as §1

In test [12] the test system is Mus musculus. Description: Compound was tested for the effect on the survival time of the mice bearing P388 leukemia at dose 100 mg/kg. The gist of the method: as §1
Test [13] concerns Mus musculus. Description: Compound was tested for the effect on the survival time of the mice bearing Sarcoma 180 ascites at dose of 10 mg/kg; ratio of survival time of treated and control. Summed up: as §1
Test [14] has as its system Mus musculus. In words: Compound was tested for the effect on the survival time of the mice bearing Sarcoma 180 ascites at dose of 20 mg/kg. The gist of the method: as §1
Test [15] has as its system Mus musculus. In words: Compound was tested for the effect on the survival time of the mice bearing Sarcoma 180 ascites at dose of 10 mg/kg. Summed up:
as §1

Test [16] has as its system Mus musculus. Description: Compound was tested for the effect on the survival time of the mice bearing Sarcoma 180 ascites at dose of 40 mg/kg; ratio of survival time of treated and control. Summed up:
as §1

Test [17] deals with Mus musculus. In words: Compound was tested for the effect on the survival time of the mice bearing P388 leukemia at dose 20 mg/kg; ratio of survival time of treated and control. The gist of the method:
as §1

Test [18] deals with Mus musculus. Description: Compound was tested for the effect on the survival time of the mice bearing Sarcoma 180 ascites at dose of 40 mg/kg. Summed up: as §1
Test [19] deals with Mus musculus. Description: Compound was tested for the effect on the survival time of the mice bearing P388 leukemia at dose 25 mg/kg; ratio of survival time of treated and control. Summed up:
as §1

Test [20] has as its system Mus musculus. In words: Compound was tested for the effect on the survival time of the mice bearing P388 leukemia at dose 50 mg/kg; ratio of survival time of treated and control. The gist of the method: as §1
Test [21] relates to Mus musculus. In words: Compound was tested for the effect on the survival time of the mice bearing P388 leukemia at dose 50 mg/kg. The gist of the method: as §1
Test [22] deals with Mus musculus. In words: Compound was tested for the effect on the survival time of the mice bearing P388 leukemia at dose 25 mg/kg. The gist of the method: as §1

In the case of `O=C(Cc1ccc([N+](=O)[O-])cc1)On1cc(F)c(=O)n(OC(=O)Cc2ccc([N+](=O)[O-])cc2)c1=O`, the T/C in the test with Mus musculus [1] was found to be 136; with Mus musculus [4], 149; with Mus musculus [6], 158. The Change in weight in the test on Mus musculus [2] is on record as -2.7%; with Mus musculus [3], -7.4%; in the test with Mus musculus [5], -5.5%.
As to `O=C(Cc1ccc([N+](=O)[O-])cc1)On1c(=O)[nH]cc(F)c1=O`, the Change in weight with Mus musculus [7] was 5.6%; in the test with Mus musculus [2], 0%; in the test with Mus musculus [11] it was -10.7%; in the test on Mus musculus [12] it was -11.6%; with Mus musculus [3], -5.8%; with Mus musculus [14], 2.7%. Further, the Change in weight in the test with Mus musculus [15] is listed as 9.6%; in the test on Mus musculus [5] it was -2.9%; in the test on Mus musculus [18], -7.6%. The T/C stood at 158 with Mus musculus [8]; 190 with Mus musculus [1]; 124 in the test on Mus musculus [9]; 64 in the test with Mus musculus [10]; 159 in the test on Mus musculus [13]; 196 in the test on Mus musculus [4]. The T/C in the test on Mus musculus [16] worked out at 332; with Mus musculus [17] it was 165; in the test on Mus musculus [6] it was 212.
In the case of `O=c1[nH]c(=O)n(Cc2ccccc2[N+](=O)[O-])cc1F`, the figures for the T/C with Mus musculus [19], in the test with Mus musculus [8] and in the test on Mus musculus [20] were 90, 88 and 92, respectively. In addition, the Change in weight with Mus musculus [12] is reported as 20.8%; in the test with Mus musculus [21] it was 10%; in the test with Mus musculus [22], 13.3%.
`O=c1c(F)cn(C2CCCO2)c(=O)n1Cc1ccccc1[N+](=O)[O-]` (stereo not drawn): the T/C with Mus musculus [19] turned out to be 90; in the test on Mus musculus [8], 96; in the test with Mus musculus [20] it was 96. The Change in weight in the test on Mus musculus [12] is recorded as 13.7%; in the test with Mus musculus [21], 7.8%; in the test with Mus musculus [22], 10.3%.
In the case of `O=c1[nH]cc(F)c(=O)[nH]1` [FLUOROURACIL], the Change in weight in the test on Mus musculus [7] was -12.5%; with Mus musculus [14], -3.4%. The T/C came to 277 in the test on Mus musculus [9] and 185 in the test with Mus musculus [17].
As for `O=c1[nH]c(=O)n(C2CCCO2)cc1F` (stereo not drawn) [TEGAFUR], the T/C in the test with Mus musculus [4] came to 100. For the same molecule, the Change in weight in the test on Mus musculus [5] amounted to 12.2%.
Take `O=c1c(F)cn(Cc2ccccc2[N+](=O)[O-])c(=O)n1Cc1ccccc1[N+](=O)[O-]`: the T/C with Mus musculus [19] was 90; in the test on Mus musculus [8], 86; with Mus musculus [20], 88. The Change in weight was 22.4% in the test on Mus musculus [12], 15% in the test with Mus musculus [21] and 17.8% with Mus musculus [22].
